Measured values: ChEMBL document CHEMBL1122774, “Tri- and tetrapeptide analogues of kinins as potential renal vasodilators” (J Med Chem, 1984)
Square brackets hold non-standard residues; d marks the D form. Peptide text beside a SMILES is read from it. * marks the point of attachment. ξ: configuration not given here. Butanoyl(4-(4-HOPh)) = O=C(CCCc1ccc(O)cc1)*; ξαMeF = CC(N)(Cc1ccccc1)C(=O)O; PhAc = O=C(Cc1ccccc1)*; Bz = O=C(c1ccccc1)*

Experiments:
[1] = test system: Canis familiaris; experiment: In vivo percent change in renal blood flow at 30 ug/Kg/min.; format: functional, Canis lupus familiaris, Kidney
In short: (§1)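 Primary screen in anesthetized dogs (7-17 kg). Drug infused separately at 3, 30 and 300 µg/(kg min), each infusion lasting 5 min, at about 15-min intervals. Read-outs are renal blood flow, mean arterial blood pressure, heart rate, and RVR (MABP / mean RBF), as percent change. Significance thresholds are defined per number of dogs; n = 1-3 dogs.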

[2] = test system: Canis familiaris; experiment: Renal vasodilator activity in anesthetized dogs and percent change in renal vascular resistance (RVR) was determined at 30 ug/Kg/min; format: functional, Canis lupus familiaris; in short: as §1
[3] = test system: Canis familiaris; experiment: In vivo percent change in canine heart rate at 3 ug/Kg/min.; format: functional, Canis lupus familiaris; in short: as §1
[4] = test system: Canis familiaris; experiment: In vivo percent change in canine heart rate at 30 ug/Kg/min.; format: functional, Canis lupus familiaris; in short: as §1
[5] = test system: Canis familiaris; experiment: In vivo percent change in canine heart rate at 300 ug/Kg/min.; format: functional, Canis lupus familiaris; in short: as §1
[6] = test system: Canis familiaris; experiment: In vivo percent change in canine mean arterial blood pressure (MABP) at 3 ug/Kg/min.; format: functional, Canis lupus familiaris; in short: as §1
[7] = test system: Canis familiaris; experiment: In vivo percent change in canine mean arterial blood pressure (MABP) at 30 ug/Kg/min.; format: functional, Canis lupus familiaris; in short: as §1
[8] = test system: Canis familiaris; experiment: In vivo percent change in canine mean arterial blood pressure (MABP) at 300 ug/Kg/min.; format: functional, Canis lupus familiaris; in short: as §1
[9] = test system: Canis familiaris; experiment: In vivo percent change in canine renal blood flow (RBF) at 3 ug/Kg/min.; format: functional, Canis lupus familiaris, Kidney; in short: as §1
[10] = test system: Canis familiaris; experiment: In vivo percent change in canine renal blood flow (RBF) at 300 ug/Kg/min.; format: functional, Canis lupus familiaris, Kidney; in short: as §1
[11] = test system: Canis familiaris; experiment: In vivo percent change in canine renal vascular resistance (RVR) at 3 ug/Kg/min.; format: functional, Canis lupus familiaris; in short: as §1
[12] = test system: Canis familiaris; experiment: In vivo percent change in canine renal vascular resistance (RVR) at 300 ug/Kg/min.; format: functional, Canis lupus familiaris; in short: as §1
[13] = test system: Canis familiaris; experiment: Renal vasodilator activity in anesthetized dogs and percent change in heart rate (HR) was determined at 3 ug/kg min; format: functional, Canis lupus familiaris; in short: as §1
[14] = test system: Canis familiaris; experiment: Renal vasodilator activity in anesthetized dogs and percent change in heart rate (HR) was determined at 30 ug/kg min; format: functional, Canis lupus familiaris; in short: as §1
[15] = test system: Canis familiaris; experiment: Renal vasodilator activity in anesthetized dogs and percent change in heart rate (HR) was determined at 300 ug/kg min; format: functional, Canis lupus familiaris; in short: as §1
[16] = test system: Canis familiaris; experiment: Renal vasodilator activity in anesthetized dogs and percent change in mean arterial blood pressure (MABP) was determined at 3 ug/kg min; format: functional, Canis lupus familiaris; in short: as §1
[17] = test system: Canis familiaris; experiment: Renal vasodilator activity in anesthetized dogs and percent change in mean arterial blood pressure (MABP) was determined at 30 ug/kg min; format: functional, Canis lupus familiaris; in short: as §1
[18] = test system: Canis familiaris; experiment: Renal vasodilator activity in anesthetized dogs and percent change in mean arterial blood pressure (MABP) was determined at 300 ug/kg min; format: functional, Canis lupus familiaris; in short: as §1
[19] = test system: Canis familiaris; experiment: Renal vasodilator activity in anesthetized dogs and percent change in renal blood flow (RBF) was determined at 3 ug/kg min; format: functional, Canis lupus familiaris, Kidney; in short: as §1
[20] = test system: Canis familiaris; experiment: Renal vasodilator activity in anesthetized dogs and percent change in renal blood flow (RBF) was determined at 30 ug/kg min; format: functional, Canis lupus familiaris, Kidney; in short: as §1
[21] = test system: Canis familiaris; experiment: Renal vasodilator activity in anesthetized dogs and percent change in renal blood flow (RBF) was determined at 300 ug/kg min; format: functional, Canis lupus familiaris, Kidney; in short: as §1
[22] = test system: Canis familiaris; experiment: Renal vasodilator activity in anesthetized dogs and percent change in renal vascular resistance (RVR) was determined at 3 ug/kg min; format: functional, Canis lupus familiaris; in short: as §1
[23] = test system: Canis familiaris; experiment: Renal vasodilator activity in anesthetized dogs and percent change in renal vascular resistance (RVR) was determined at 300 ug/kg min; format: functional, Canis lupus familiaris; in short: as §1
[24] = test system: Canis familiaris; experiment: Renal vasodilator activity in anesthetized dogs and percent change in renal vascular resistance (RVR) was determined at 30 ug/kg min; format: functional, Canis lupus familiaris; in short: as §1
[25] = Average max percent decrease in RVR (renal vascular resistance) was determined.
In short: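 Secondary protocol in anesthetized dogs. Drug given as iv infusion at progressively increasing rates, each dose level for 5 min. The maximum effect is taken as the largest percent decrease in renal vascular resistance (RVR) reached with the compound. RVR is calculated as mean arterial blood pressure / mean renal blood flow.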

[26] = test system: Canis familiaris; experiment: In vivo percent change in canine renal blood flow (RBF) at 30 ug/Kg/min.; format: functional, Canis lupus familiaris, Kidney; in short: as §1

Molecule | Change [2] [%] | Change [3] [%] | Change [4] [%] | Change [5] [%] | Change [6] [%] | Change [7] [%] | Change [8] [%] | Change [9] [%] | Change [10] [%] | Change [11] [%] | Change [12] [%] | Change [13] [%] | Change [14] [%] | Change [15] [%] | Change [16] [%] | Change [17] [%] | Change [18] [%] | Change [19] [%] | Change [20] [%] | Change [21] [%] | other results
CC(Cc1ccccc1)(NC(=O)[C@@H]1CCCN1C(=O)CCCc1ccc(O)cc1)C(=O)NCCCCCC(=O)O (some centres not stated) | 5 | -4 | -2 | -6 | 0 | 2 | 1 | 1 | 5 | -1 | -4 | – | – | – | – | – | – | – | – | – | Change [1]: -4%
CC(Cc1ccccc1)(NC(=O)[C@@H]1CCCN1C(=O)Cc1ccccc1)C(=O)N[C@@H](CCCN=C(N)N)C(=O)O (some centres not stated) (PhAc-Pro-[ξαMeF]-Arg-OH) | – | – | – | – | – | – | – | – | – | – | – | 9 | -2 | 0 | 0 | 0 | 5 | 4 | 0 | -2 | Change [22]: -4%; Change [23]: 7%; Change [24]: 0%
Cl.NCCCNC(=O)[C@@H]1Cc2ccccc2CN1C(=O)CCCc1ccc(O)cc1 | – | – | – | – | – | – | – | – | – | – | – | 1 | -2 | -1 | -2 | -1 | -2 | 3 | 6 | 5 | Change [22]: -6%; Change [23]: -6%; Change [24]: -6%
CC(Cc1ccccc1)(NC(=O)[C@@H]1CCCN1)C(=O)N1CCC[C@H]1C(=O)O (some centres not stated) (H-Pro-[ξαMeF]-Pro-OH) | – | – | – | – | – | – | – | – | – | – | – | 0 | 0 | 0 | 1 | 0 | -3 | 0 | 0 | 8 | Change [22]: 1%; Change [23]: -10%; Change [24]: 0%
CC(Cc1ccc(O)cc1)(NC(=O)[C@@H]1CCCN1C(=O)CCCc1ccc(O)cc1)C(=O)NCCCN.Cl (some centres not stated) | -3 | 1.5 | 4 | 3.5 | -2 | 1 | 0 | 8.5 | 10 | -9.5 | 8.5 | – | – | – | – | – | – | – | – | – | Change [1]: 3.5%
H-FSPFR-OH | – | – | – | – | – | – | – | – | – | – | – | – | – | – | – | – | – | – | – | – | Decrease [25]: 21%
N=C(N)NCCC[C@H](NC(=O)[C@H](Cc1ccccc1)NC(=O)[C@@H]1CCCN1C(=O)c1ccccc1)C(=O)O (Bz-Pro-Phe-Arg-OH) | – | – | – | – | – | – | – | – | – | – | – | 0 | 0 | 0 | 4 | 1 | 0 | 3 | 0 | -10 | Change [22]: 2%; Change [23]: 11%; Change [24]: 0%
O=C(NCC(=O)N1CCC[C@H]1C(=O)O)[C@@H](Cc1ccccc1)NC(=O)[C@@H]1CCCN1C(=O)CCCc1ccc(O)cc1 ({Butanoyl(4-(4-HOPh))}-P[dF]GP-OH) | -1 | 1 | -2 | -1 | 0 | -1 | -1 | 2 | -1 | -2 | -1 | – | – | – | – | – | – | – | – | – | Change [1]: 0%
O=C(NCC(=O)N1CCC[C@H]1C(=O)O)[C@H](Cc1ccccc1)NC(=O)[C@@H]1CCCN1C(=O)CCCc1ccc(O)cc1 ({Butanoyl(4-(4-HOPh))}-PFGP-OH) | 74.5 | -2.5 | -1.5 | 1.5 | -2 | -1 | -1.5 | 2.5 | 7 | -4.5 | -8.5 | – | – | – | – | – | – | – | – | – | Change [26]: -43%
